Assay results collected from several papers.
Effect on: cell growth or viability

COc1ccc(-c2ccc(-c3ccc(C(=N)N)nc3)s2)cc1  GI50 (UACC-257; SRB): 1.8 µM
COc1ccc(/C=C\c2cc(OC)c(OC)c(OC)c2)cc1O  CC50 (CCRF-CEM; 48 h): 0.036 µM
O=C(N/N=C/c1c(O)ccc2ccccc12)c1cc(-c2ccc3ccccc3c2)n[nH]1  IC50 (WM35; MTS; 24 h): 37 µM
COc1cccc(-c2cn(-c3cc(=O)oc4ccc(Br)cc34)nn2)c1  CC50 (CCRF-CEM; 48 h): 10.3 µM
COc1ccc(C2=Nn3c(NN=C4C(=O)Nc5ccc(OC)cc54)nnc3SC2)cc1  inhibition (SNB-75; SRB; 10 µM): 16%
CC(C)C[C@H](NC(=O)[C@H](Cc1ccccc1)NC(=O)c1cnccn1)B(O)O  IC50 (EPLC-272H; ATP luminescence): 0.0086 µM
COc1ccc(-c2ccc(-c3ccc(C(=N)N)nc3)s2)cc1Cl  GI50 (SNB-75; SRB): 1.43 µM
COc1cc(Nc2nccc(-c3cnn4nc(OC)ccc34)n2)cc(C(F)(F)F)c1  IC50 (RKO; ATP luminescence): 0.27 µM
Oc1ccc(Nc2nc(-c3ccc(Cl)cc3)cs2)cc1  IC50 (WM35; MTS; 48 h): 10.3 µM
